Results from ChEMBL document CHEMBL5357022, “Fluorinated Isoindolinone-Based Glucosylceramide Synthase Inhibitors with Low Human Dose Projections” (ACS Med Chem Lett, 2024).

Legend:
[1] = target: T1, Nuclear receptor subfamily 1 group I member 2 (Homo sapiens, UniProt O75469); assay: Activation of PXR (unknown origin); assay type: toxicity
T1 sequence (O75469 whole entry): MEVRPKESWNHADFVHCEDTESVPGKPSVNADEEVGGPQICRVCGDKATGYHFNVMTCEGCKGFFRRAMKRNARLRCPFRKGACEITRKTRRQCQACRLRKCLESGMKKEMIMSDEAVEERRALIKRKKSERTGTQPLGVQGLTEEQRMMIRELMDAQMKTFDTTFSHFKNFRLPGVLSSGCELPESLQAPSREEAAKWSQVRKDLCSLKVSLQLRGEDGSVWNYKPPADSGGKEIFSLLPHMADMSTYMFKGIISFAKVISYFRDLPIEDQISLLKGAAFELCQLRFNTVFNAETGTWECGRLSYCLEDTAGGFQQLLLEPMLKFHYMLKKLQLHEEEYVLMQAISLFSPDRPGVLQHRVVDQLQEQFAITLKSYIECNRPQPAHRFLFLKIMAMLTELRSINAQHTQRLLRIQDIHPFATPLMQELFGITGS

PXR (NR1I2) = target: T2, PXR (NR1I2) (Homo sapiens, UniProt O75469); assay: Activation of PXR (unknown origin) assessed as maximal efficacy relative to control; assay type: toxicity
T2 sequence (O75469 whole entry): T1 sequence (O75469 whole entry)

[2] = Plasma protein binding in rat assessed as unbound fraction; assay type: ADME, cell-free
[3] = Unbound volume of distribution in Beagle dog at 1 mg/kg, po in 30% captisol formulation or 0.5 mg/kg, iv measured after 24 hrs; assay type: ADME, organism-based, Canis lupus familiaris; settings: in vivo
Summary of the method: (§1)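 Beagle dogs were given 0.5 mg/kg IV in DMSO/PEG400/H2O 20/60/20 at 0.5 mL/kg, and 1 mg/kg PO in 30% Captisol at 2 mL/kg. Sampling ran to a 24 h end point.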

[4] = MRT in Wistar Han rat at 5 mg/kg, po or 2 mg/kg, iv measured after 24 hrs; assay type: ADME, organism-based; settings: in vivo
Summary of the method: (§2)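 Wistar Han rats were dosed IV at 2 mg/kg in DMSO/PEG400/H2O 20/60/20 at 1 mL/kg, and PO at 5 mg/kg in PEG400/Tween80/H2O 40/10/50 at 2 mL/kg. Sampling ran to a 24 h end point.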

[5] = Metabolic stability in human hepatocytes assessed as intrinsic clearance; assay type: ADME, cell-based, Hepatocyte; settings: read-out: CLH
[6] = Plasma protein binding in dog assessed as unbound fraction; assay type: ADME, cell-free, Canis lupus familiaris
[7] = Intrinsic clearance in Wistar Han rat at 5 mg/kg, po or 2 mg/kg, iv measured after 24 hrs; assay type: ADME, organism-based; settings: in vivo; summary of the method: as §2
[8] = […] clearance in Beagle dog at 1 mg/kg, po in 30% captisol formulation or 0.5 mg/kg, iv measured after 24 hrs; assay type: ADME, organism-based, Canis lupus familiaris; settings: in vivo; summary of the method: as §1
[9] = Oral bioavailability in Beagle dog at 1 mg/kg in 30% captisol formulation measured after 24 hrs; assay type: ADME, organism-based, Canis lupus familiaris; settings: in vivo; summary of the method: as §1
[10] = Unbound brain-to-plasma concentration ratio in rat; assay type: ADME; settings: read-out: K(p,uu,brain)
[11] = Octanol-water partition coefficient, logD of the compound; assay type: physicochemical
[12] = Plasma protein binding in human assessed as unbound fraction; assay type: ADME, cell-free
[13] = Unbound volume of distribution in Wistar Han rat at 5 mg/kg, po or 2 mg/kg, iv measured after 24 hrs; assay type: ADME, organism-based; settings: in vivo; summary of the method: as §2
[14] = MRT in Beagle dog at 1 mg/kg, po in 30% captisol formulation or 0.5 mg/kg, iv measured after 24 hrs; assay type: ADME, organism-based, Canis lupus familiaris; settings: in vivo; summary of the method: as §1
[15] = Oral bioavailability in Wistar Han rat at 5 mg/kg measured after 24 hrs; assay type: ADME, organism-based; settings: in vivo; summary of the method: as §2
[16] = MRT in rat; assay type: ADME; settings: in vivo
[17] = Oral bioavailability in Beagle dog at 1 mg/kg in 10% tween 80 formulation measured after 24 hrs; assay type: ADME, organism-based, Canis lupus familiaris; settings: in vivo
Summary of the method: (§3)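 Beagle dogs were given 0.5 mg/kg IV in DMSO/PEG400/H2O 20/60/20 at 0.5 mL/kg, and 1 mg/kg PO in a 10% Tween 80 formulation. Sampling ran to a 24 h end point.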

[18] = […] clearance in Beagle dog at 1 mg/kg, po in 10% tween 80 formulation or 0.5 mg/kg, iv measured after 24 hrs; assay type: ADME, organism-based, Canis lupus familiaris; settings: in vivo; summary of the method: as §3
[19] = Unbound volume of distribution in Beagle dog at 1 mg/kg, po in 10% tween 80 formulation or 0.5 mg/kg, iv measured after 24 hrs; assay type: ADME, organism-based, Canis lupus familiaris; settings: in vivo; summary of the method: as §3
[20] = MRT in Beagle dog at 1 mg/kg, po in 10% tween 80 formulation or 0.5 mg/kg, iv measured after 24 hrs; assay type: ADME, organism-based, Canis lupus familiaris; settings: in vivo; summary of the method: as §3
[21] = Clearance in Wistar Han rat at 4 mg/kg, po measured after 24 hrs; assay type: ADME, organism-based; settings: in vivo
Summary of the method: (§4)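 Wistar Han rat PK study with a 24 h end point, using an oral dose of 4 mg/kg.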

[22] = Intrinsic clearance in Wistar Han rat at 4 mg/kg, po measured after 24 hrs; assay type: ADME, organism-based; settings: in vivo; summary of the method: as §4
[23] = Unbound volume of distribution in Wistar Han rat at 4 mg/kg, po measured after 24 hrs; assay type: ADME, organism-based; settings: in vivo; summary of the method: as §4
[24] = Oral bioavailability in Wistar Han rat at 4 mg/kg measured after 24 hrs; assay type: ADME, organism-based; settings: in vivo; summary of the method: as §4
[25] = MRT in Wistar Han rat at 4 mg/kg, po measured after 24 hrs; assay type: ADME, organism-based; settings: in vivo; summary of the method: as §4

Structure (SMILES)	fraction unbound [2]	Vdu [3] [L/kg]	MRT [4] [h]	CLint scaled [5] [mL/min/kg]	fraction unbound [6]	CL [7] [mL/min/kg]	CL [8] [mL/min/kg]	bioavailability [9] [%]	Kp uu [10]	fraction unbound [12]	Vdu [13] [L/kg]	MRT [14] [h]	bioavailability [15] [%]	EC50 [1] [µM]	Emax (PXR (NR1I2)) [%]	also measured
CN1Cc2cc(-c3cccc4c3C(=O)N([C@H](C3CC3)C(C)(C)O)C4)ccc2C1=O														> 30	11	
Cc1nnc(-c2ccc(-c3c(F)c(F)cc4c3C(=O)N([C@@H](C(C)(C)O)C(F)(F)F)C4)cc2)o1	0.037	14	9.9	4.5	0.11	30	23	79	0.4	0.067	18	11	83	12	80	logD [11]: 2.7
Cc1nnc(-c2ccc(-c3c(F)ccc4c3C(=O)N([C@H](C3CC3)C(C)(C)O)C4)cc2)o1														5.2	100	
CCOc1ccccc1C(=O)Nc1cccc2c1C(=O)N(CC1CC1)C2														4.3	81	MRT [16]: 1.4 h
Cc1nnc(-c2ccc(-c3ccc(F)c4c3C(=O)N([C@H](C3CC3)C(C)(C)O)C4)cc2)o1														8.9	97	
Cc1nnc(-c2ccc(-c3c(F)cc(F)c4c3C(=O)N([C@@H](C(C)(C)O)C(F)(F)F)C4)cc2)o1														14	100	
Cc1nnc(-c2ccc(-c3c(F)c(F)cc4c3C(=O)N([C@H](C3CC3)C(C)(C)O)C4)cc2)o1	0.038	7.1	5.7	33	0.2	30	11	75	0.2	0.098	10	10	36	6.1	100	
Cc1nnc(-c2ccc(-c3c(F)cc(F)c4c3C(=O)N([C@H](C3CC3)C(C)(C)O)C4)cc2)o1														4.6	100	

The next lines start with results.

fraction unbound [2]	Vdu [3] [L/kg]	MRT [4] [h]	CLint scaled [5] [mL/min/kg]	fraction unbound [6]	CL [7] [mL/min/kg]	CL [8] [mL/min/kg]	bioavailability [9] [%]	Kp uu [10]	fraction unbound [12]	Vdu [13] [L/kg]	MRT [14] [h]	bioavailability [15] [%]	Structure (SMILES)	EC50 [1] [µM]	Emax (PXR (NR1I2)) [%]	also measured
0.021	17	3.7	13	0.14	169	17	64	0.1	0.05	36	11	57	Cc1nnc(-c2ccc(-c3cc(F)c(F)c4c3C(=O)N([C@H](C3CC3)C(C)(C)O)C4)cc2)o1			
0.013		3	15	0.1	211			0.5	0.032	36		100	Cc1nnc(-c2ccc(-c3cccc4c3C(=O)N([C@H](C3CC3)C(C)(C)O)C4)cc2)o1	29	89	bioavailability [17]: 81%; CL [18]: 13 mL/min/kg; Vdu [19]: 9.9 L/kg; logD [11]: 2.3; MRT [20]: 8.6 h
0.026	12		19	0.2		21	100		0.046		10		Cc1nnc(-c2ccc(-c3cc(F)cc4c3C(=O)N([C@H](C3CC3)C(C)(C)O)C4)cc2)o1	25	75	CL/F [21]: 3 mL/min/kg; CL [22]: 120 mL/min/kg; Vdu [23]: 16 L/kg; bioavailability [24]: 38%; MRT [25]: 2.3 h
